16 compounds from ChEMBL document CHEMBL4765363, “Design, synthesis and biological evaluation of 4-aniline quinazoline derivatives conjugated with hydrogen sulfide (HS) donors as potent EGFR inhibitors against L858R resistance mutation” (Eur J Med Chem, 2020) can be followed below.

Each structure is given as a SMILES string.

Assay [1] deals with Epidermal growth factor receptor (Homo sapiens) (UniProt P00533). Description: Inhibition of wild type EGFR in human A549 cells assessed as cell growth inhibition measured after 72 hrs by Celltiter-Glo luminescent cell viability assay. The format is cell-based. Summed up: (§1)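 Cells seeded at 2500-3000 per well and exposed to test agents across a concentration series for 72 h. Viability read by CellTiter-Glo luminescence, normalized to DMSO controls. Mean of three independent measurements (standard error <20%); GI50 obtained by curve fitting. Single-concentration readout is proliferation rate at 10 µM.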
Epidermal growth factor receptor (Homo sapiens), sequence (P00533 whole entry): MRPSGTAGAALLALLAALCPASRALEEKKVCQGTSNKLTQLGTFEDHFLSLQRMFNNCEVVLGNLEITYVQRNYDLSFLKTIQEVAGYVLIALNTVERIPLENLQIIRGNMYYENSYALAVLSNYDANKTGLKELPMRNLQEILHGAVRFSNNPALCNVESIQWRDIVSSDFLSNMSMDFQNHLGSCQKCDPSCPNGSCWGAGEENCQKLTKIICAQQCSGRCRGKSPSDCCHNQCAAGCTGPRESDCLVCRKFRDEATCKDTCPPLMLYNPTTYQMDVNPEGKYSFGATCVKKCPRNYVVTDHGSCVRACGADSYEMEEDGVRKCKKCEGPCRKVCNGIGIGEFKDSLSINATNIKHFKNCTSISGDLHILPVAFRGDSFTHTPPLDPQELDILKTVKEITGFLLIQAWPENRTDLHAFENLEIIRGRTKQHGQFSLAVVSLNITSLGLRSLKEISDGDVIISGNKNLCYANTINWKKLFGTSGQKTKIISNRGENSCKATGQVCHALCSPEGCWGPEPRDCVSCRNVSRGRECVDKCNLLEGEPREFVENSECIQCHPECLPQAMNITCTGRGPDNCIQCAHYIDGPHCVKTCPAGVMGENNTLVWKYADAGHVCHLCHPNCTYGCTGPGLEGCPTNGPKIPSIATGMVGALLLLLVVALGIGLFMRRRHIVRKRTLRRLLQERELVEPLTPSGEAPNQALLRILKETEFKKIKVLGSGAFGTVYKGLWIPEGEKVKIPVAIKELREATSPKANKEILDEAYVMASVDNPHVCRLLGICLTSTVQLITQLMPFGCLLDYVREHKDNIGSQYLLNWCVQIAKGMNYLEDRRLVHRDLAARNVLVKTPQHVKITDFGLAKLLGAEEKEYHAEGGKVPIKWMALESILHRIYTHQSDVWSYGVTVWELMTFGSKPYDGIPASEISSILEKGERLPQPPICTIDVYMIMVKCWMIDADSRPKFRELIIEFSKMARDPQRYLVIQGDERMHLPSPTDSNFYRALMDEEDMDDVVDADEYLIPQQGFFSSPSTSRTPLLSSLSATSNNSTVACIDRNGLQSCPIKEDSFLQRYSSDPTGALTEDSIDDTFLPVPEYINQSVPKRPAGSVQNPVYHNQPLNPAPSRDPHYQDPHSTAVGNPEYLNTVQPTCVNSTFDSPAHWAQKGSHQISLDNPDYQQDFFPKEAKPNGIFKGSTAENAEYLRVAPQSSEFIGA

For assay [2], the target named is Epidermal growth factor receptor (Mus musculus) (UniProt Q01279). The note with it: BaF3, time 72.0 hrs.
Epidermal growth factor receptor (Mus musculus), sequence (Q01279 whole entry): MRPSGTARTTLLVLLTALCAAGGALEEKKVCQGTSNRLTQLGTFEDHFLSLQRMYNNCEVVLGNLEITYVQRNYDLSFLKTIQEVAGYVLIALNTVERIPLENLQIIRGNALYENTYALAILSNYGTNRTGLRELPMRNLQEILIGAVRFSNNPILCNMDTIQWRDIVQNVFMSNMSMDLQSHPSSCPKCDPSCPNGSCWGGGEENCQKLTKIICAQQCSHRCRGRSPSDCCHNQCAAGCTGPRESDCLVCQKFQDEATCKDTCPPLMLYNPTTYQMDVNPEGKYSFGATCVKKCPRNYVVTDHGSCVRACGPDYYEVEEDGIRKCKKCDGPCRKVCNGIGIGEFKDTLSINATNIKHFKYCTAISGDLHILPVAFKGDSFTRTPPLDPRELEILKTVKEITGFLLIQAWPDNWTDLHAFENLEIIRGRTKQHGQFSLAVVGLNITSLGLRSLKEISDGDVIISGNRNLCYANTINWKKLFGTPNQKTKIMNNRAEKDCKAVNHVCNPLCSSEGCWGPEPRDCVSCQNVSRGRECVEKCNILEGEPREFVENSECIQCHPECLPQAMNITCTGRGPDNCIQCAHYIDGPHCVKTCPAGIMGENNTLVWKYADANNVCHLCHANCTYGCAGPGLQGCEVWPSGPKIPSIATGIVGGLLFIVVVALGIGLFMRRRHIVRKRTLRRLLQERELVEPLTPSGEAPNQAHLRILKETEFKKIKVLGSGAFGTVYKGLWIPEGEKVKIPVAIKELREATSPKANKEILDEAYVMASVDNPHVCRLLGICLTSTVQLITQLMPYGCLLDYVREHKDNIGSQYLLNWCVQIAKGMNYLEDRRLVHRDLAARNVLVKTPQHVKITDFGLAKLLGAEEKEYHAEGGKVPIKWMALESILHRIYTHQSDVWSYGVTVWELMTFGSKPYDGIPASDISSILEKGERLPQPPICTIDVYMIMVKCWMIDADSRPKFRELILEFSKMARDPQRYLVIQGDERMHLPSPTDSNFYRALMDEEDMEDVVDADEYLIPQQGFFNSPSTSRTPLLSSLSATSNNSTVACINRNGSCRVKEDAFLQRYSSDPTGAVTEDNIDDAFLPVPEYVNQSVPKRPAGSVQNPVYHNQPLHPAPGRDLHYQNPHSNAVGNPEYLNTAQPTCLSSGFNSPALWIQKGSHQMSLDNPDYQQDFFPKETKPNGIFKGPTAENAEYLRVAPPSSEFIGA
Assay [3] deals with Epidermal growth factor receptor (Homo sapiens) (UniProt P00533). The note with it: BaF3, time 72.0 hrs.
For assay [4], the system named is Epidermal growth factor receptor (Homo sapiens), P00533 [L858R]. The conditions noted are these: BaF3, time 72.0 hrs.
Epidermal growth factor receptor (Homo sapiens), P00533 [L858R], sequence (P00533 whole entry L858R): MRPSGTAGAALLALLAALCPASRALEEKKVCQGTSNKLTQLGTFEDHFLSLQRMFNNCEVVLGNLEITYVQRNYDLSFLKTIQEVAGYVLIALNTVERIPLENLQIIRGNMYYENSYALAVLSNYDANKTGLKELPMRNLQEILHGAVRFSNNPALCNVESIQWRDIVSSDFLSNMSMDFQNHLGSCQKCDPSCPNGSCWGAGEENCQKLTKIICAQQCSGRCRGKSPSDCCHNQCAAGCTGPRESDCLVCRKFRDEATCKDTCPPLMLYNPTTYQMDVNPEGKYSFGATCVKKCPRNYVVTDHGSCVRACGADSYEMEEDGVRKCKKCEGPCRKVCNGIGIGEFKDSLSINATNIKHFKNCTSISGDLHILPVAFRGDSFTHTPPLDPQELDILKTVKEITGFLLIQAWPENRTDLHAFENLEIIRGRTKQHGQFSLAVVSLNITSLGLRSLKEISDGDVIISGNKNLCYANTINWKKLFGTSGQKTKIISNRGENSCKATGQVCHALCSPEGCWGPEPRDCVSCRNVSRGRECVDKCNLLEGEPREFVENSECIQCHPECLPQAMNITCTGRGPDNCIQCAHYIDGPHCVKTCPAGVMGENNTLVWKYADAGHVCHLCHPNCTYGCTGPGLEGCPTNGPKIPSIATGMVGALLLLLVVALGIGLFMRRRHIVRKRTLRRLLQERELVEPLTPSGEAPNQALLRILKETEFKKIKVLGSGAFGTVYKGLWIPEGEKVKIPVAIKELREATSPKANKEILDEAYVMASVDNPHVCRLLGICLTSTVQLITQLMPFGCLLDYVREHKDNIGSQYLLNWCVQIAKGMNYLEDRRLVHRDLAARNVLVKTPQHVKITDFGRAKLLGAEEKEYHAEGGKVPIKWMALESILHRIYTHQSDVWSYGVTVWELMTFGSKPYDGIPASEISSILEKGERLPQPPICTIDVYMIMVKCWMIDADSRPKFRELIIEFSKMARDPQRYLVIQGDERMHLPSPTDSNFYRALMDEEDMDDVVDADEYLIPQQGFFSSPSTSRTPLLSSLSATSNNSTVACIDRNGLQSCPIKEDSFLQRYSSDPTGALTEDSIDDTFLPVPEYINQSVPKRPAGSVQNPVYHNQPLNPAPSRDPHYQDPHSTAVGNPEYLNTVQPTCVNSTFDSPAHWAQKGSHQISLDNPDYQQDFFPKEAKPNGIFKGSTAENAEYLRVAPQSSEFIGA
Assay [5] deals with Epidermal growth factor receptor (Homo sapiens), P00533 [L858R,T790M]. The conditions noted are these: BaF3, time 72.0 hrs.
Epidermal growth factor receptor (Homo sapiens), P00533 [L858R,T790M], sequence (P00533 whole entry T790M/L858R, looked up): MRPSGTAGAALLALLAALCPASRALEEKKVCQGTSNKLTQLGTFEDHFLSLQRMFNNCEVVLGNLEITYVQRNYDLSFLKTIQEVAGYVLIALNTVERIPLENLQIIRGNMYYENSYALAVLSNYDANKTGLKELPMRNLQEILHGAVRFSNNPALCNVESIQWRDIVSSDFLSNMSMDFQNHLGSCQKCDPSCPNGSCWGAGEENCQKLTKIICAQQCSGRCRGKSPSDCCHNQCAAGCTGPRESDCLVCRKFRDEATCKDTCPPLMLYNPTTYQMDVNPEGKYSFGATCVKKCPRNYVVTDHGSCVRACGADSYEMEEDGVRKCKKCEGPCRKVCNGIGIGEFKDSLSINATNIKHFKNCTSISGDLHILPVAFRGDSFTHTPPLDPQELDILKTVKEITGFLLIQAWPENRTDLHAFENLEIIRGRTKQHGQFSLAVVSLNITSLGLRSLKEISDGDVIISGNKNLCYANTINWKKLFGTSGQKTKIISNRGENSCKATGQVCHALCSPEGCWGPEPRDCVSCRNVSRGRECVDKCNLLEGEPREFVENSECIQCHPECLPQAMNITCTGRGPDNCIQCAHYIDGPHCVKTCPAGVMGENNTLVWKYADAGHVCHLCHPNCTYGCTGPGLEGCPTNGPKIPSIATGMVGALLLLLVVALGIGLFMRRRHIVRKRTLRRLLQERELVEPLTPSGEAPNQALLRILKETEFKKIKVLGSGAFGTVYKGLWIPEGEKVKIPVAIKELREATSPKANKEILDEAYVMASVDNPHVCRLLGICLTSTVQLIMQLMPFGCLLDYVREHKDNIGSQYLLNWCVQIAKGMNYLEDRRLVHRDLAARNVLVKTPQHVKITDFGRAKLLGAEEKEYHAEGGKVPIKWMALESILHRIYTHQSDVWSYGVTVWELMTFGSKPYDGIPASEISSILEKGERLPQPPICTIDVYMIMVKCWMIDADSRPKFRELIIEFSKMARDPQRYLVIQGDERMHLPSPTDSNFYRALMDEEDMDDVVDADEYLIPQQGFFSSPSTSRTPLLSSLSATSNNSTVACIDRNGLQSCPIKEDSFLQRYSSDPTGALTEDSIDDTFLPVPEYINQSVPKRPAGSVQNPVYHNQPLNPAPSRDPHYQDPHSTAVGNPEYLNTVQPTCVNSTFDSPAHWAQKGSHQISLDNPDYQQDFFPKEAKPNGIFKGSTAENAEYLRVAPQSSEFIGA
The test system of assay [6] is Epidermal growth factor receptor (Homo sapiens), P00533 [L858R]. The conditions noted are these: NCI-H3255, time 72.0 hrs.
A short description of assay [7]: Induction of H2S generation in pH 7.4 PBS:acetone buffer at 10 to 200 uM measured after 3 hrs by NIR-HS probe based fluorescence spectrophotometric method. In kind it is functional. The conditions noted are these: dose 10-200 µM. Summed up:
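NIR-HS probe (10 µM) incubated with compound (0, 5, 10, 50, 100, 200 µM) in PBS:acetone 2:3 (pH 7.4) at 37 °C for 3 h. Fluorescence read at ex 670 / em 723 nm.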

Assay [8] in a line: Induction of H2S generation in pH 7.4 PBS:acetone buffer at 20 uM measured after 2 hrs by NIR-HS probe based fluorescence spectrophotometric method. In kind it is functional. Summed up:
(§2)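 Compound at 20 µM incubated with NIR-HS (10 µM) in PBS:acetone 2:3 at 37 °C, sampled from 0 to 180 min (0, 5, 30, 60, 90, 120, 150, 180 min). Emission read at 723 nm (ex 670 nm). H2S quantified against a Na2S calibration curve (0-8 µM, same probe and conditions, 3 h, F/F0 at 723 nm).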

The test system of assay [9] is HUVEC. Description: Cytotoxicity against HUVEC assessed as reduction in cell viability measured after 72 hrs by Celltiter-Glo luminescent cell viability assay. The note with it: Homo sapiens. In kind it is cell-based. Summed up: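 Cells seeded at 2500-3000 per well, exposed to a range of compound concentrations for 72 h. Viability read by CellTiter-Glo luminescence. Data normalised to DMSO controls, given as the mean of three independent measurements, with IC50 obtained by curve fitting.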

For assay [10], the system named is NCI-H3255. Description: Antiproliferative activity against human NCI-H3255 cells assessed as cell growth inhibition at 10 uM measured after 72 hrs by Celltiter-Glo luminescent cell viability assay relative to control. The conditions noted are these: NCI-H3255, 72 h. For orientation: In ATP-based viability assays light output follows the ATP content of the culture.

Assay [11] concerns Epidermal growth factor receptor (Homo sapiens), P00533 [C797S]. The experiment in a line: Inhibition of TEL-fused EGFR C797S mutant (unknown origin) transfected in mouse BaF3 cells assessed as reduction in cell proliferation incubated for 72 hrs by Celltiter-Glo luminescent cell viability assay. In kind it is cell-based. Summed up: as §1
In assay [12] the test system is Epidermal growth factor receptor (Homo sapiens), P00533 [L858R]. Description: Inhibition of EGFR L858R mutant in human NCI-H3255 cells assessed as cell growth inhibition measured after 72 hrs in presence of ZnCl2 by Celltiter-Glo luminescent cell viability assay. The format is cell-based.
For assay [13] the test system is unchanged. Description: Inhibition of EGFR L858R mutant phosphorylation at Y1068 residue in human NCI-H3255 cells measured after 4 hrs by Western blot analysis. In kind it is cell-based. Summed up:
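H3255 cells treated with a range of concentrations for 4 h, then lysed in cold RIPA containing 1% PMSF. Lysate protein quantified by BCA, separated by SDS-PAGE and transferred to PVDF. Blocked in 5% milk, probed with anti-phospho-EGFR (Y1068) and developed by ECL.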
In general terms: A western blot detects proteins with antibodies after separation by electrophoresis.

The subject of assay [14] is NCI-H3255. The experiment in a line: Cell cycle arrest in human NCI-H3255 cells assessed as accumulation at G0/G1 phase at 1 uM measured after 72 hrs by propidium iodide staining based flow cytometry (reference value: 53.55%). In kind it is functional. Summed up: (§3)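 H3255 cells in 10% FBS/RPMI given DMSO or compound at 1, 5 or 10 µM for 72 h, then washed in cold PBS, fixed in 70% cold ethanol and held overnight at -20 °C. Stained with PI/RNase buffer for 15 min at room temperature, then analysed by flow cytometry with ModFit phase modelling.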
On the technique in general: In flow cytometry, cells or beads pass a laser one at a time.

Assay [15] has as its system NCI-H3255. The experiment in a line: Cell cycle arrest in human NCI-H3255 cells assessed as accumulation at S phase at 1 uM measured after 72 hrs by propidium iodide staining based flow cytometry (reference value: 36.26%). In kind it is functional. Summed up: as §3
Assay [16] relates to NCI-H3255. Description: Cell cycle arrest in human NCI-H3255 cells assessed as accumulation at G2/M phase at 1 uM measured after 72 hrs by propidium iodide staining based flow cytometry (reference value: 10.18%). The format is functional. Summed up: as §3
Assay [17] deals with NCI-H3255. Description: Cell cycle arrest in human NCI-H3255 cells assessed as accumulation at G0/G1 phase at 5 uM measured after 72 hrs by propidium iodide staining based flow cytometry (reference value: 53.55%). The format is functional. Summed up:
as §3

Assay [18] deals with NCI-H3255. The experiment in a line: Cell cycle arrest in human NCI-H3255 cells assessed as accumulation at S phase at 5 uM measured after 72 hrs by propidium iodide staining based flow cytometry (reference value: 36.26%). The format is functional. Summed up:
as §3

Assay [19] concerns NCI-H3255. Description: Cell cycle arrest in human NCI-H3255 cells assessed as accumulation at G2/M phase at 5 uM measured after 72 hrs by propidium iodide staining based flow cytometry (reference value: 10.18%). In kind it is functional. Summed up:
as §3

For assay [20], the system named is NCI-H3255. The experiment in a line: Cell cycle arrest in human NCI-H3255 cells assessed as accumulation at G0/G1 phase at 10 uM measured after 72 hrs by propidium iodide staining based flow cytometry (reference value: 53.55%). In kind it is functional. Summed up:
as §3

In assay [21] the test system is NCI-H3255. The experiment in a line: Cell cycle arrest in human NCI-H3255 cells assessed as accumulation at S phase at 10 uM measured after 72 hrs by propidium iodide staining based flow cytometry (reference value: 36.26%). The format is functional. Summed up: as §3
Assay [22] has as its system NCI-H3255. The experiment in a line: Cell cycle arrest in human NCI-H3255 cells assessed as accumulation at G2/M phase at 10 uM measured after 72 hrs by propidium iodide staining based flow cytometry (reference value: 10.18%). The format is functional. Summed up: as §3
The nature of assay [23]: Induction of H2S generation in pH 7.4 PBS:acetone buffer at 20 uM measured within 1 hr by NIR-HS probe based fluorescence spectrophotometric method. The format is functional. Summed up:
as §2

One may read the GI50 as the concentration giving 50% growth inhibition. Regarding `C=CCCSSCC(=O)Nc1ccc2ncnc(Nc3ccc(F)c(Cl)c3)c2c1`, the GI50 in assay [1] is above 10 µM; in assay [2], above 10 µM; in assay [3] it was above 10 µM; in assay [4], 0.012 µM; in assay [5], above 10 µM; in assay [6] it was 0.349 µM.

`C=CCCSSCC(=O)Nc1ccc2ncnc(Nc3cccc(C(F)(F)F)c3)c2c1`: in [1], the GI50 is above 10 µM.

Turning to `O=C(COc1ccc(-c2cssc2=O)cc1)Nc1ccc2ncnc(Nc3cccc(C(F)(F)F)c3)c2c1`, the concentration for 50% growth inhibition (GI50) in [1] is above 10 µM.

`COc1cc2c(Nc3cccc(C(F)(F)F)c3)ncnc2cc1OCCCOc1ccc(-c2cssc2=S)cc1`: the GI50 in [1] was above 10 µM; in [2] it was 3.79 µM; in assay [3] it was 1.98 µM; in assay [4] it was 0.38 µM; in assay [5] it was 1.65 µM; in assay [6], 7.47 µM.

For `COc1cc2c(Nc3ccc(Br)cc3)ncnc2cc1OCCCOc1ccc(-c2cssc2=S)cc1`, the GI50 is above 10 µM in [1]; 9.23 µM in assay [2]; 9.56 µM in [3]; 0.25 µM in assay [4]; above 10 µM in assay [5]; 1.41 µM in assay [6].

In the case of `COc1ccc(Nc2ncnc3cc(OCCCOc4ccc(-c5cssc5=S)cc4)c(OC)cc23)cc1OC`, the GI50 in [1] was above 10 µM; in assay [2], 2.65 µM; in assay [3], 3.39 µM; in assay [4], 0.83 µM; in assay [5] it was 6.35 µM; in [6] it was 8.58 µM. In addition, the Drug metabolism entry in [7] and in [8] was “Metabolite detected” throughout.

On to `COc1cc2c(Nc3cccc(Br)c3)ncnc2cc1OCCCOc1ccc(-c2cssc2=S)cc1`, for which the GI50 in [1] was above 10 µM; in [2] it was 9.23 µM; in assay [3], 3.06 µM; in assay [4], 0.12 µM; in assay [5], above 10 µM; in [6] it was 2.4 µM.

By IC50 is commonly meant the concentration needed to halve the response being measured. As for `C=CC(=O)Nc1cc(Nc2nccc(-c3cn(C)c4ccccc34)n2)c(OC)cc1N(C)CCN(C)C` [OSIMERTINIB], the IC50 in assay [9] worked out at 7.28 µM.

For the compound `[Cl-].[Cl-].[Zn+2]` [ZINC CHLORIDE], in [10], the Cell proliferation rate % at 10 µM was found to be 54%.

In the case of `COc1cc2c(Nc3ccc(F)c(Cl)c3)ncnc2cc1OCCCOc1ccc(-c2cssc2=S)cc1`, the GI50 is above 10 µM in assay [1]; above 10 µM in [2]; above 10 µM in assay [3]; 0.27 µM in assay [4]; above 10 µM in assay [5]; above 10 µM in assay [6].

Turning to `C=CCCSSCC(=O)Nc1ccc2ncnc(Nc3cccc(Br)c3)c2c1`, the GI50 in [1] is above 10 µM; in assay [2], above 10 µM; in assay [3] it was above 10 µM; in assay [4], 0.011 µM; in assay [5] it was above 10 µM; in [6], 0.519 µM.

Turning to `C=CCSSCCC(=O)OCCCOc1cc2ncnc(Nc3ccc(Br)cc3)c2cc1OC`, the GI50 in assay [1] is above 10 µM; in assay [2], 3.91 µM; in assay [3] it was 2.34 µM; in assay [4], 0.058 µM; in [5], above 10 µM; in assay [6] it was 1.35 µM.

For `C=CCSSCCC(=O)OCCCOc1cc2ncnc(Nc3cccc(Br)c3)c2cc1OC`, the GI50 in assay [11] was 0.0069 µM; in assay [1], above 10 µM; in assay [12], 0.303 µM; in assay [2] it was above 10 µM; in assay [3], above 10 µM; in [4], 0.008 µM. Besides, the GI50 is 6.03 µM in assay [5] and 0.787 µM in assay [6]. The IC50 in assay [9] was above 10 µM. Moreover, in [13], the inhibition entry was “Dose-dependent effect”. Besides, the Activity was 60.32% in assay [14]; 34.49% in assay [15]; 5.19% in assay [16]; 84.88% in [17]; 10.23% in assay [18]; 4.89% in assay [19]. The Activity in assay [20] is recorded as 88.61%; in [21] it was 8.73%; in assay [22], 2.66%. In addition, the Drug metabolism entry in assay [7] and in assay [23] was “Metabolite detected” in each case.

As for `COc1cc2c(Nc3ccc([N+](=O)[O-])cc3)ncnc2cc1OCCCOc1ccc(-c2cssc2=S)cc1`, the GI50 in assay [1] is above 10 µM; in [2], 3.79 µM; in assay [3], 4.08 µM; in [4], 0.6 µM; in [5], above 10 µM; in assay [6], 1.87 µM.

Turning to `O=C(COc1ccc(-c2cssc2=O)cc1)Nc1ccc2ncnc(Nc3ccc(F)c(Cl)c3)c2c1`, the 50% growth inhibitory concentration (GI50) in assay [1] was above 10 µM; in [2], 4.27 µM; in [3], 2.49 µM; in [4], 0.29 µM; in assay [5], 3.16 µM; in assay [6] it was 4.36 µM. Moreover, the Drug metabolism result in assay [7] and in assay [8] was “Metabolite detected” in each case.

As for `O=C(COc1ccc(-c2cssc2=O)cc1)Nc1ccc2ncnc(Nc3cccc(Br)c3)c2c1`, the 50% growth inhibitory concentration (GI50) in assay [1] is above 10 µM.
